Measurements: ChEMBL document CHEMBL1909494, “Synthesis and structure-activity relationship studies of 4-arylthiosemicarbazides as topoisomerase IV inhibitors with Gram-positive antibacterial activity. Search for molecular basis of antibacterial activity of thiosemicarbazides” (Eur J Med Chem, 2011)
Values after ≈ are worked out from the molar mass of the structure shown. Active and inactive are the calls of the source. The rule behind the calls is not given here.

Experiments:
Staphylococcus aureus [1] = assay: Antibacterial activity against Staphylococcus aureus ATCC 25923 by agar dilution method; format: functional
Staphylococcus aureus [2] = assay: Antibacterial activity against Staphylococcus aureus ATCC 6538 by agar dilution method; format: functional
Staphylococcus aureus [3] = assay: Antibacterial activity against Staphylococcus aureus ATCC 29213 by agar dilution method; format: functional
Staphylococcus aureus [4] = assay: Antibacterial activity against Staphylococcus aureus NCTC 4163 by agar dilution method; format: functional
[5] = system: Staphylococcus epidermidis; assay: Antibacterial activity against Staphylococcus epidermidis ATCC 12228 by agar dilution method; format: functional
Bacillus subtilis = assay: Antibacterial activity against Bacillus subtilis ATCC 6633 by agar dilution method; format: functional
Bacillus cereus = assay: Antibacterial activity against Bacillus cereus ATCC 11778 by agar dilution method; format: functional
Micrococcus luteus [6] = assay: Antibacterial activity against Micrococcus luteus ATCC 9341 by agar dilution method; format: functional
Micrococcus luteus [7] = assay: Antibacterial activity against Micrococcus luteus ATCC 10240 by agar dilution method; format: functional
[8] = (§1) Inhibition of Staphylococcus aureus topoisomerase 4 assessed as inhibition of decatenation of kDNA after 1 hr by agarose gel electrophoresis
Summary of the method: (§2)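 kDNA was incubated with 1 unit of topoisomerase IV in decatenation assay buffer with varying compound concentrations at 37 °C for 1 h. Reactions were stopped with 2x STOP buffer plus chloroform/iso-amyl alcohol and run on a 1% agarose gel in TAE for 1.5 h at 80 V, then stained with ethidium bromide. IC50 was the concentration preventing 50% conversion of kDNA to decatenated minicircles, derived from gel densitometry.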

[9] = target: DNA gyrase (Staphylococcus aureus) (UniProt P0A0K8+P20831); assay: Inhibition of Staphylococcus aureus gyrase using […] DNA as substrate after 1 hr by agarose gel electrophoresis; format: protein-complex assay; conditions: in the assay text read “relaxed” for “supercoiled”
Summary of the method: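 The enzyme was incubated in the manufacturer's supercoiling assay buffer with varying compound concentrations at 37 °C for 1 h. Samples were run on a 1% agarose gel in TAE for 3 h at 50 V, stained with ethidium bromide and viewed under UV.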

Staphylococcus aureus [10] = assay: as §1; summary of the method: as §2

DNA gyrase (Staphylococcus aureus), sequence (P0A0K8 2-644 limits assumed): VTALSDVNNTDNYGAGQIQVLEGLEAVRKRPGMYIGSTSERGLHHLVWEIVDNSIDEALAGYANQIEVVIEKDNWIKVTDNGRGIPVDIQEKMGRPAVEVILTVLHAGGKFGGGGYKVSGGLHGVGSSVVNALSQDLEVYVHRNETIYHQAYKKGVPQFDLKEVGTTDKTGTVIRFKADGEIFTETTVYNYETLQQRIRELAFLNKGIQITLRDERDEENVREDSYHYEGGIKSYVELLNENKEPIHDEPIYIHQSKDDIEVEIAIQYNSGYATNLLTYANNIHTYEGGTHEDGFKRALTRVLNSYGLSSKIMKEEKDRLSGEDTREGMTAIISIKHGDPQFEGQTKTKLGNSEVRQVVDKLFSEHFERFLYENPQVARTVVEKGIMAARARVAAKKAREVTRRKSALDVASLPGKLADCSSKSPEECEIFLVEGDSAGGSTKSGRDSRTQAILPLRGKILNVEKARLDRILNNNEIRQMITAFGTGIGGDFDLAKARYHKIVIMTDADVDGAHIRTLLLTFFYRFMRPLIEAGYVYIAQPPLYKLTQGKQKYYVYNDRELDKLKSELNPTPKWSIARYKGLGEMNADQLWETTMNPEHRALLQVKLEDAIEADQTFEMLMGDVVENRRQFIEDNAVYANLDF
DNA gyrase (Staphylococcus aureus), sequence (P20831 whole entry partner): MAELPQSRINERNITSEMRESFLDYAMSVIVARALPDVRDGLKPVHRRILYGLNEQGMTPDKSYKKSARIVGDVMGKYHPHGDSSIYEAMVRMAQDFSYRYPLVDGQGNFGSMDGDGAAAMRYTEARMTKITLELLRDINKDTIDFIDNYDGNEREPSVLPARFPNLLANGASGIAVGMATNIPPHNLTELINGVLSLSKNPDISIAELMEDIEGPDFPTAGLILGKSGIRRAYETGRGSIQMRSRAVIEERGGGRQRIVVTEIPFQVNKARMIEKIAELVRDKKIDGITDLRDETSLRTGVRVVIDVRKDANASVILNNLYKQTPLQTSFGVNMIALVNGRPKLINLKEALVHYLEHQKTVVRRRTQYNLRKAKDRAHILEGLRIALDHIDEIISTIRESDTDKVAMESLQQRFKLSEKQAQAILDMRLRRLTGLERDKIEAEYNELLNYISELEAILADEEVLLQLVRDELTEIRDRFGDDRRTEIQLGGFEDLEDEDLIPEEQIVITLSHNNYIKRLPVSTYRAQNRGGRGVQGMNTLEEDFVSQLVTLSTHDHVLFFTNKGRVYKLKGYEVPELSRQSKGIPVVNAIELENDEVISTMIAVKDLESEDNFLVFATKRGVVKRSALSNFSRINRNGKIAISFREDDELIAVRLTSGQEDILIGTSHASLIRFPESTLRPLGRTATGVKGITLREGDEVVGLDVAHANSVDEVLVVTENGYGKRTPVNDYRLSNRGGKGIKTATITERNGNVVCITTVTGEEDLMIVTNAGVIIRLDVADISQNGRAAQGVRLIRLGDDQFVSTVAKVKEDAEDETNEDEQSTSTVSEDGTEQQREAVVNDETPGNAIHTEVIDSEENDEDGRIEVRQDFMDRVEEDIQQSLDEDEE

| SMILES | MIC (Staphylococcus aureus [1]) | MIC (Staphylococcus aureus [2]) | MIC (Staphylococcus aureus [3]) | MIC (Staphylococcus aureus [4]) | MIC [5] | MIC (Bacillus subtilis) | MIC (Bacillus cereus) | MIC (Micrococcus luteus [6]) | MIC (Micrococcus luteus [7]) | IC50 [8] | inhibition [9] | inhibition (Staphylococcus aureus [10]) |
| --- | --- | --- | --- | --- | --- | --- | --- | --- | --- | --- | --- | --- |
| Cc1nnsc1C(=O)NNC(=S)Nc1ccc(Cl)cc1 | 50 µg/mL (≈ 153 µM) | 100 µg/mL (≈ 305 µM) | 50 µg/mL (≈ 153 µM) | 100 µg/mL (≈ 305 µM) | 50 µg/mL (≈ 153 µM) | 50 µg/mL (≈ 153 µM) | 50 µg/mL (≈ 153 µM) | 100 µg/mL (≈ 305 µM) | 50 µg/mL (≈ 153 µM) | – | – | – |
| O=C(NNC(=S)Nc1ccccc1F)c1cc2ccccc2[nH]1 | 100 µg/mL (≈ 305 µM) | 200 µg/mL (≈ 609 µM) | 200 µg/mL (≈ 609 µM) | 200 µg/mL (≈ 609 µM) | 200 µg/mL (≈ 609 µM) | 100 µg/mL (≈ 305 µM) | 200 µg/mL (≈ 609 µM) | 100 µg/mL (≈ 305 µM) | 100 µg/mL (≈ 305 µM) | – | – | – |
| Cc1nnsc1C(=O)NNC(=S)Nc1ccc(F)cc1 | 200 µg/mL (≈ 642 µM) | 400 µg/mL (≈ 1280 µM) | 400 µg/mL (≈ 1280 µM) | 400 µg/mL (≈ 1280 µM) | 200 µg/mL (≈ 642 µM) | 200 µg/mL (≈ 642 µM) | 200 µg/mL (≈ 642 µM) | 100 µg/mL (≈ 321 µM) | 100 µg/mL (≈ 321 µM) | – | – | – |
| O=C(NNC(=S)Nc1ccc(F)cc1)c1cc2ccccc2[nH]1 | 100 µg/mL (≈ 305 µM) | 100 µg/mL (≈ 305 µM) | 100 µg/mL (≈ 305 µM) | 100 µg/mL (≈ 305 µM) | 100 µg/mL (≈ 305 µM) | 100 µg/mL (≈ 305 µM) | 100 µg/mL (≈ 305 µM) | 50 µg/mL (≈ 152 µM) | 25 µg/mL (≈ 76.1 µM) | – | – | – |
| Cc1nnsc1C(=O)NNC(=S)Nc1cccc(F)c1 | 200 µg/mL (≈ 642 µM) | 400 µg/mL (≈ 1280 µM) | 400 µg/mL (≈ 1280 µM) | 200 µg/mL (≈ 642 µM) | 400 µg/mL (≈ 1280 µM) | 400 µg/mL (≈ 1280 µM) | 400 µg/mL (≈ 1280 µM) | 200 µg/mL (≈ 642 µM) | 100 µg/mL (≈ 321 µM) | – | – | – |
| O=C(NNC(=S)Nc1ccc([N+](=O)[O-])cc1)c1cc2ccccc2[nH]1 | 50 µg/mL (≈ 141 µM) | 50 µg/mL (≈ 141 µM) | 50 µg/mL (≈ 141 µM) | 50 µg/mL (≈ 141 µM) | 50 µg/mL (≈ 141 µM) | 50 µg/mL (≈ 141 µM) | 50 µg/mL (≈ 141 µM) | 50 µg/mL (≈ 141 µM) | 50 µg/mL (≈ 141 µM) | 14 µM | – | – |
| Cc1nnsc1C(=O)NNC(=S)Nc1cc(F)ccc1F | 200 µg/mL (≈ 607 µM) | 400 µg/mL (≈ 1210 µM) | 400 µg/mL (≈ 1210 µM) | 400 µg/mL (≈ 1210 µM) | 400 µg/mL (≈ 1210 µM) | 200 µg/mL (≈ 607 µM) | 400 µg/mL (≈ 1210 µM) | 100 µg/mL (≈ 304 µM) | 200 µg/mL (≈ 607 µM) | – | – | – |
| Cc1nnsc1C(=O)NNC(=S)Nc1ccc([N+](=O)[O-])cc1 | 100 µg/mL (≈ 296 µM) | 100 µg/mL (≈ 296 µM) | 200 µg/mL (≈ 591 µM) | 100 µg/mL (≈ 296 µM) | 100 µg/mL (≈ 296 µM) | 100 µg/mL (≈ 296 µM) | 100 µg/mL (≈ 296 µM) | 100 µg/mL (≈ 296 µM) | 50 µg/mL (≈ 148 µM) | – | inactive | inactive |
| O=C(O)c1cn(C2CC2)c2cc(N3CCNCC3)c(F)cc2c1=O [CIPROFLOXACIN] | 0.5 µg/mL (≈ 1.51 µM) | 0.5 µg/mL (≈ 1.51 µM) | 0.5 µg/mL (≈ 1.51 µM) | 0.5 µg/mL (≈ 1.51 µM) | 0.5 µg/mL (≈ 1.51 µM) | < 0.125 µg/mL | 1 µg/mL (≈ 3.02 µM) | 4 µg/mL (≈ 12.1 µM) | 2 µg/mL (≈ 6.04 µM) | – | – | – |
| Cc1nnsc1C(=O)NNC(=S)Nc1ccccc1 | 400 µg/mL (≈ 1360 µM) | 400 µg/mL (≈ 1360 µM) | 400 µg/mL (≈ 1360 µM) | 400 µg/mL (≈ 1360 µM) | 400 µg/mL (≈ 1360 µM) | 400 µg/mL (≈ 1360 µM) | 400 µg/mL (≈ 1360 µM) | 100 µg/mL (≈ 341 µM) | 200 µg/mL (≈ 682 µM) | – | – | – |
| Cc1nnsc1C(=O)NNC(=S)Nc1ccc(Cl)cc1Cl | 100 µg/mL (≈ 276 µM) | 100 µg/mL (≈ 276 µM) | 100 µg/mL (≈ 276 µM) | 100 µg/mL (≈ 276 µM) | 100 µg/mL (≈ 276 µM) | 100 µg/mL (≈ 276 µM) | 100 µg/mL (≈ 276 µM) | 100 µg/mL (≈ 276 µM) | 100 µg/mL (≈ 276 µM) | – | – | – |
| O=C(NNC(=S)Nc1ccc(F)cc1F)c1cc2ccccc2[nH]1 | 100 µg/mL (≈ 289 µM) | 100 µg/mL (≈ 289 µM) | 200 µg/mL (≈ 577 µM) | 100 µg/mL (≈ 289 µM) | 100 µg/mL (≈ 289 µM) | 100 µg/mL (≈ 289 µM) | 100 µg/mL (≈ 289 µM) | 100 µg/mL (≈ 289 µM) | 25 µg/mL (≈ 72.2 µM) | 295 µM | – | – |
| Cc1nnsc1C(=O)NNC(=S)Nc1ccccc1C(F)(F)F | 50 µg/mL (≈ 138 µM) | 400 µg/mL (≈ 1110 µM) | 200 µg/mL (≈ 553 µM) | 100 µg/mL (≈ 277 µM) | 200 µg/mL (≈ 553 µM) | 200 µg/mL (≈ 553 µM) | 400 µg/mL (≈ 1110 µM) | 200 µg/mL (≈ 553 µM) | 200 µg/mL (≈ 553 µM) | – | – | – |
| Cc1nnsc1C(=O)NNC(=S)Nc1ccc(Br)cc1 | 100 µg/mL (≈ 269 µM) | 200 µg/mL (≈ 537 µM) | 200 µg/mL (≈ 537 µM) | 200 µg/mL (≈ 537 µM) | 200 µg/mL (≈ 537 µM) | 100 µg/mL (≈ 269 µM) | 100 µg/mL (≈ 269 µM) | 50 µg/mL (≈ 134 µM) | 100 µg/mL (≈ 269 µM) | 403 µM | – | – |
| O=C(NNC(=S)Nc1ccccc1Br)c1cc2ccccc2[nH]1 | 100 µg/mL (≈ 257 µM) | 200 µg/mL (≈ 514 µM) | 100 µg/mL (≈ 257 µM) | 200 µg/mL (≈ 514 µM) | 200 µg/mL (≈ 514 µM) | 200 µg/mL (≈ 514 µM) | 200 µg/mL (≈ 514 µM) | 100 µg/mL (≈ 257 µM) | 100 µg/mL (≈ 257 µM) | – | – | – |
